Measured values published in ChEMBL document CHEMBL1146754, “Estrogen receptor ligands. Part 4: The SAR of the syn-dihydrobenzoxathiin SERAMs” (Bioorg Med Chem Lett, 2004).

What was measured:
Estrogen receptor [1] = biological target: T1, Estrogen receptor (Homo sapiens, UniProt P03372)
T1 sequence (P03372 whole entry): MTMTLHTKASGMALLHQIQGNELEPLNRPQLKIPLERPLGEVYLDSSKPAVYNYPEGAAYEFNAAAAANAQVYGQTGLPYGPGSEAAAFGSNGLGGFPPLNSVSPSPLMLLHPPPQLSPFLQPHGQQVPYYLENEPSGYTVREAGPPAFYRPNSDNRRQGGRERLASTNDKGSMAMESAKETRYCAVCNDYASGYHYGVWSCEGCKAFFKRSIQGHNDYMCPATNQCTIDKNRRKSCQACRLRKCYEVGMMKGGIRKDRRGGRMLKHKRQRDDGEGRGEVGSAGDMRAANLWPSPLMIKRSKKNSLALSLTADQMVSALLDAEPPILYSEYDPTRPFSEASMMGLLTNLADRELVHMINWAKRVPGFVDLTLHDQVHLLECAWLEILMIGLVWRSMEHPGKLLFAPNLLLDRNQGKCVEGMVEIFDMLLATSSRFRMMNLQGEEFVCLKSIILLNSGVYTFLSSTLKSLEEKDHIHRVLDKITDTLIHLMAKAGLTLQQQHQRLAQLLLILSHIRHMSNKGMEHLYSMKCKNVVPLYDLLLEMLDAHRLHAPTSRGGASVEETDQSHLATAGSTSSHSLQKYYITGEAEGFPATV

Estrogen receptor [2] = biological target: T1, Estrogen receptor; assay: Potency in cellular transactivation assay utilizing HEK293 cells stably co-transfected with human estrogen receptor alpha and the alkaline phosphatase reporter gene.; type: functional, cell-based
Estrogen receptor beta [3] = biological target: T2, Estrogen receptor beta (Homo sapiens, UniProt Q92731)
[4] = biological target: T3, Estrogen receptor (Rattus norvegicus) (UniProt P06211+Q62986); settings: at 1 mg/kg
[5] = biological target: T3, Estrogen receptor (Rattus norvegicus); settings: at 1 mg/kg; remark: listed apart in the source
Estrogen receptor beta [6] = biological target: T2, Estrogen receptor beta; assay: Potency in cellular transactivation assay utilizing HEK293 cells stably co-transfected with human estrogen receptor beta and the alkaline phosphatase reporter gene; type: functional, cell-based
Rattus norvegicus [7] = organism: Rattus norvegicus; assay: (§1) Bioavailability in rat (Sprague-Dawley) (female); type: ADME, organism-based; settings: in vivo
Summary of the method: (§2)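 Female Sprague–Dawley rats were dosed intravenously at 1 mpk (n = 2) and orally at 2 mpk (n = 3) for pharmacokinetic evaluation.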

Rattus norvegicus [8] = organism: Rattus norvegicus; assay: (§3) Plasma clearance of the compound in female Sprague-Dawley rats; type: ADME, organism-based; settings: in vivo
Summary of the method: as §2

Rattus norvegicus [9] = organism: Rattus norvegicus; assay: (§4) Half life period in female Sprague-Dawley rats; type: ADME, organism-based; settings: in vivo
Summary of the method: as §2

[10] = as §1; type: ADME, organism-based; settings: female, Sprague-Dawley, in vivo
Summary of the method: as §2

[11] = as §3; type: ADME, organism-based; settings: female, Sprague-Dawley, rat, plasma
Summary of the method: as §2

[12] = as §4; type: ADME, organism-based; settings: female, Sprague-Dawley, rat, in vivo
Summary of the method: as §2

[13] = biological target: T3, Estrogen receptor (Rattus norvegicus); settings: at 1 mg/kg; remark: listed apart in the source
[14] = biological target: T3, Estrogen receptor (Rattus norvegicus); settings: at 1 mg/kg; remark: listed apart in the source
Estrogen receptor beta [15] = biological target: T2, Estrogen receptor beta; assay: Agonist effect in transcriptional activation in HEK293 cells expressing human estrogen receptor beta; NA= not active; type: functional, cell-based
Estrogen receptor [16] = biological target: T1, Estrogen receptor; assay: Agonist effect in transcriptional activation in HEK293 cells expressing human estrogen receptor alpha; NA= not active; type: functional, cell-based

T2 sequence (Q92731 whole entry): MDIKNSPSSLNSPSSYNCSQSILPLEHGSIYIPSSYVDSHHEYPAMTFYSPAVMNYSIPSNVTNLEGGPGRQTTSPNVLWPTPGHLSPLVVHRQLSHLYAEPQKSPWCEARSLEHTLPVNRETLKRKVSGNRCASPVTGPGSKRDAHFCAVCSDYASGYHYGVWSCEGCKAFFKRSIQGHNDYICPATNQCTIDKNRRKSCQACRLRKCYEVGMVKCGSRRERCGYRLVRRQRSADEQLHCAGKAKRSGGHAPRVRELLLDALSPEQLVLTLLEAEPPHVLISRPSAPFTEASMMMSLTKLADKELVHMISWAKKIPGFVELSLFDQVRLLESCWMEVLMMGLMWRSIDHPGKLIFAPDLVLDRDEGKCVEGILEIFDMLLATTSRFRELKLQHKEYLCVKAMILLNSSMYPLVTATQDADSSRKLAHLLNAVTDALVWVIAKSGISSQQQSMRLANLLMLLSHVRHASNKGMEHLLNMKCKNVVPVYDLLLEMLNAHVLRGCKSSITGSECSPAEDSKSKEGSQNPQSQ

Row | SMILES | IC50 (Estrogen receptor [1]) | IC50 (Estrogen receptor [2]) | IC50 (Estrogen receptor beta [3]) | Estrogenic effect [4] | Antagonism [5] | IC50 (Estrogen receptor beta [6]) | other results
1 | Oc1ccc([C@@H]2Sc3cc(O)ccc3O[C@@H]2c2ccc(OCCN3CCCCC3)cc2)cc1 (stereo in doubt; 11L) [listing 1 of 2 here] | – | – | – | – | – | – | F (Rattus norvegicus [7]): 10%; CL (Rattus norvegicus [8]): 31 mL/min/kg; T1/2 (Rattus norvegicus [9]): 1.6 h
2 | Oc1ccc2c(c1)SC(c1ccccc1)C(c1ccc(OCCN3CCCCC3)cc1)O2 (stereo unspecified) | 11.9 nM | – | 300 nM | – | – | – | –
3 | Oc1ccc([C@@H]2Sc3cc(O)c(F)cc3O[C@@H]2c2ccc(OCCN3CCCCC3)cc2)cc1 | 13.5 nM | – | 413 nM | 13% | 53% | – | –
4 | Oc1ccc([C@@H]2Sc3cc(O)ccc3O[C@@H]2c2ccc(OCCN3CCCCC3)cc2)cc1 (stereo in doubt; 11L) [listing 2 of 2 here] | – | – | – | – | – | – | Antagonism [13]: 16%; Estrogenic effect [14]: 1%
5 | Oc1ccc([C@@H]2Sc3cc(O)ccc3O[C@@H]2c2ccc(OCCN3CCCCC3)cc2)cc1 (stereo in doubt; 11) [listing 1 of 2 here] | – | – | – | 5% | 77% | – | –
6 | CN(C)CCOc1ccc([C@@H]2Oc3ccc(O)cc3S[C@@H]2c2cccc(O)c2)cc1 | 1.4 nM | 2.3 nM | 129 nM | 69% | 34% | 7.3 nM | –
7 | COc1ccc(C2Sc3cc(O)ccc3OC2c2ccc(OCCN3CCCCC3)cc2)cc1 (stereo unspecified) | 41.1 nM | 274 nM | 792 nM | – | – | > 1000 nM | –
8 | CCc1cc(O)cc2c1S[C@@H](c1ccc(O)cc1)[C@@H](c1ccc(OCCN3CCCCC3)cc1)O2 | 53.3 nM | 342 nM | 185 nM | – | – | 1460 nM | –
9 | Oc1ccc([C@@H]2Sc3c(O)cc(O)cc3O[C@@H]2c2ccc(OCCN3CCCCC3)cc2)cc1 | 25 nM | – | 788 nM | 7% | 64% | – | –
10 | Oc1ccc([C@@H]2Sc3cc(O)c(Cl)cc3O[C@@H]2c2ccc(OCCN3CCCCC3)cc2)cc1 | 5.4 nM | 14.8 nM | 73 nM | 38% | 36% | 2370 nM | –
11 | Cc1cc2c(cc1O)O[C@H](c1ccc(OCCN3CCCCC3)cc1)[C@H](c1ccc(O)cc1)S2 | 34.9 nM | – | 595 nM | – | – | – | –
12 | Oc1cccc([C@H]2Sc3cc(O)ccc3O[C@H]2c2ccc(OCCN3CCOCC3)cc2)c1 | 3.8 nM | 4.7 nM | 318 nM | 29% | 54% | 65.3 nM | –
13 | Oc1cccc([C@H]2Sc3cc(O)ccc3O[C@H]2c2ccc(OCCNC3CCCCCC3)cc2)c1 | 1.2 nM | 3.5 nM | 103 nM | 22% | 57% | 67 nM | –
14 | Oc1ccc([C@@H]2Sc3cc(O)ccc3O[C@@H]2c2ccc(OCCN3CCCCC3)cc2)cc1 (stereo in doubt; 11) [listing 2 of 2 here] | – | – | – | – | – | – | F (Rattus norvegicus [7]): 31%; CL (Rattus norvegicus [8]): 5 mL/min/kg; T1/2 (Rattus norvegicus [9]): 3.8 h
15 | Oc1ccc([C@@H]2Sc3cc(Cl)c(O)cc3O[C@@H]2c2ccc(OCCN3CCCCC3)cc2)cc1 | 23.1 nM | 61 nM | 520 nM | – | – | 3020 nM | –
16 | Oc1ccc([C@H]2Sc3cc(O)ccc3O[C@H]2c2ccc(OCCN3CCCCC3)cc2)cc1 | – | – | – | – | – | – | bioavailability [10]: 62%; Estrogenic effect [14]: 9%; clearance [11]: 10 mL/min/kg; half-life [12]: 3.4 h

Continued by falling IC50 (Estrogen receptor [1]), values first:

Row | IC50 (Estrogen receptor [1]) | IC50 (Estrogen receptor [2]) | IC50 (Estrogen receptor beta [3]) | Estrogenic effect [4] | Antagonism [5] | IC50 (Estrogen receptor beta [6]) | SMILES | other results
17 | 5.3 nM | 22.6 nM | 343 nM | 12% | -4% | 690 nM | Cc1cc(O)cc2c1O[C@H](c1ccc(OCCN3CCCCC3)cc1)[C@H](c1ccc(O)cc1)S2 | –
18 | 5.3 nM | 25.4 nM | 105 nM | – | – | 1010 nM | Oc1ccc([C@@H]2Sc3cc(O)cc(Cl)c3O[C@@H]2c2ccc(OCCN3CCCCC3)cc2)cc1 | –
19 | 4.7 nM | – | 25 nM | – | – | – | CCc1c(O)ccc2c1O[C@H](c1ccc(OCCN3CCCCC3)cc1)[C@H](c1ccc(O)cc1)S2 | –
20 | 4.1 nM | 5.4 nM | 115 nM | 12% | 78% | 157 nM | Oc1cccc([C@H]2Sc3cc(O)ccc3O[C@H]2c2ccc(OCCN3CCCCC3)cc2)c1 | –
21 | 3.8 nM | 94 nM | 66.6 nM | 5% | 9.5% | 1550 nM | Oc1ccc2c(c1)SC(c1ccc(F)cc1)C(c1ccc(OCCN3CCCCC3)cc1)O2 (stereo unspecified) | –
22 | 3.4 nM | – | 350 nM | 30% | 43% | – | CC1CCCC(C)N1CCOc1ccc([C@@H]2Oc3ccc(O)cc3S[C@@H]2c2cccc(O)c2)cc1 (stereo partly specified) | IC50 (Estrogen receptor beta [15]): Not Active; IC50 (Estrogen receptor [16]): Not Active
23 | 3 nM | 3.6 nM | 250 nM | 16% | 90% | 245 nM | Oc1cccc(C2Sc3cc(O)ccc3OC2c2ccc(OCCN3CCCCC3)cc2)c1 (stereo unspecified) | –
24 | 2.4 nM | 1 nM | 14 nM | 27% | 67% | 64 nM | Oc1ccc([C@@H]2Sc3c(ccc(O)c3Cl)O[C@@H]2c2ccc(OCCN3CCCCC3)cc2)cc1 | –
25 | 2 nM | 5.5 nM | 46.2 nM | – | – | 200 nM | Cc1cc(O)cc2c1S[C@@H](c1ccc(O)cc1)[C@@H](c1ccc(OCCN3CCCCC3)cc1)O2 | bioavailability [10]: 6%; clearance [11]: 51 mL/min/kg; half-life [12]: 2.7 h
26 | 1.8 nM | 5 nM | 44.4 nM | 1% | 67% | 239 nM | Oc1ccc([C@@H]2Sc3ccc(O)cc3O[C@@H]2c2ccc(OCCN3CCCCC3)cc2)cc1 | bioavailability [10]: 0%; clearance [11]: 154 mL/min/kg; half-life [12]: 2.2 h
27 | 1.3 nM | – | 1.1 nM | – | – | – | Oc1ccc2c(c1)S[C@@H](c1ccccc1O)[C@@H](c1ccc(OCCN3CCCCC3)cc1)O2 | –
28 | 1.2 nM | 9.3 nM | 54 nM | 27% | 29% | 68.3 nM | Cc1c(O)ccc2c1O[C@H](c1ccc(OCCN3CCCCC3)cc1)[C@H](c1ccc(O)cc1)S2 | –
29 | 1 nM | – | 18 nM | – | – | – | Oc1ccc([C@H]2Sc3c(ccc(O)c3F)O[C@H]2c2ccc(OCCN3CCCCC3)cc2)cc1 | Antagonism [13]: 100%; bioavailability [10]: 37%; Estrogenic effect [14]: 1%; clearance [11]: 18 mL/min/kg; half-life [12]: 3.1 h
30 | 0.9 nM | 1.7 nM | 37 nM | 22% | 77% | 40.1 nM | Oc1cccc([C@H]2Sc3cc(O)ccc3O[C@H]2c2ccc(OCCN3CCCC3)cc2)c1 | –
31 | 0.8 nM | 2.5 nM | 13.2 nM | 7% | 76% | 177 nM | Oc1ccc([C@@H]2Sc3c(ccc(O)c3F)O[C@@H]2c2ccc(OCCN3CCCCC3)cc2)cc1 | bioavailability [10]: 22%; clearance [11]: 16 mL/min/kg; half-life [12]: 2.4 h
32 | 0.8 nM | 4 nM | 109 nM | 29% | 59% | 132 nM | CC1CCN(CCOc2ccc([C@@H]3Oc4ccc(O)cc4S[C@@H]3c3cccc(O)c3)cc2)CC1 | –
33 | 0.51 nM | 3.4 nM | 8 nM | 12% | 68% | 121 nM | Oc1ccc([C@@H]2Sc3c(Cl)cc(O)cc3O[C@@H]2c2ccc(OCCN3CCCCC3)cc2)cc1 | –
34 | 0.5 nM | 6.1 nM | 13 nM | -2% | 89% | 516 nM | Oc1ccc([C@@H]2Sc3c(F)cc(O)cc3O[C@@H]2c2ccc(OCCN3CCCCC3)cc2)cc1 | bioavailability [10]: 4.4%; clearance [11]: 41 mL/min/kg; half-life [12]: 5.9 h
